Screens (PubChem BioAssay)
An excerpt weighted towards active compounds, which were near 3.1% of everything screened.
Cneo AK release: Cryptococcus neoformans cell lysis inducers, primary screen, AK release luminescence, single concentration; C. neoformans lysis, adenylate kinase release luminescence, 4 h; normalised: neutral wells 0, clomiphene wells 100; 360,000 tested, 0.2% active; lysis activity, % at 15 µM;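 active = mean lysis activity across replicates of at least 80%, whatever share of replicates individually reach that level; inactive = mean lysis activity below 80%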
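Schedule: static 4 h at 37 °C with compound, 1 h detection; system: C. neoformans cells; benchmarks: Clomiphene as positive control; buffer or medium: fresh YPD medium; measure: luminescence rise reflecting yeast cell lysis; measured by: luminescent adenylate kinase detection reagent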
Env fusion inh: inhibitors of HIV-1 Env-driven cell-cell fusion, primary screen, HeLa-JRFL effector, CEM21 target cells, luciferase; inhibition, % at 12.3 µM; AID 651610, 2012; 360,000 tested, 1.1% active;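 active = mean replicate inhibition score of at least 50 and every replicate individually at or above 50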;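 note: 0% = plate neutral controls and 100% = maraviroc near 300 nM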
rRNA inh HTS: reduced GFP signal of wild-type E. coli, primary screen, bacterial rRNA inhibitor project, GFP/RFP fluorescence, OD600, single point | GFP signal change (wild-type ribosome), % (test concentration not listed) | 350,000 tested, 1.6% active | E. coli WT GFP vs humanized-ribosome RFP mutants, 24 h; stronger effect = lower value; DMSO median 0, no signal -100;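 active = significant combined selectivity score with lowered wild-type GFP, culture density cut under 30%, mutant RFP and density less affected; inactive = any of these conditions unmet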
miR122 inh: miR-122 Renilla sensor signal increase in Huh7, primary screen, miR-122 inhibitor project, cell-based, single point, plate reader; Huh7 miR-122 Renilla luciferase sensor, 48 h; neutral wells = 0, positive control = 100; activation (reporter increase), % at 12.5 µM; 340,000 tested, 0.3% active;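 active = mean replicate activation score at least 90 and every replicate individually at or above 90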;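 note: higher luciferase means less miR-122 activity so hits act as miR-122 inhibitors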
GSIS activator: GLuc luminescence reporter in INS-1E cells, primary screen for activators of glucose-dependent secretion of insulin | activation, % at 16.6 µM | INS-1E GLuc reporter insulin secretion, 2-3 h | AID 743287, 2014 | 370,000 tested, 0.61% active;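 active = lowest replicate activation of at least 40%, so every replicate reaches that level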;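 note: 0% = median of neutral control wells and 100% = median of IBMX positive control wells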
F508del corr: F508del CFTR correction, initial screen, CFBE line, single point; 350,000 tested, 0.36% active; CFBE cells, YFP halide quenching; stimulated with forskolin plus potentiator P3; % fluorescence drop versus neutral controls; activity (quench increase), % at 7.58 µM; AID 720511, 2013;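 active = mean added fluorescence quench of at least 8% versus neutral control, with both replicates also reaching 8%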;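 note: cells transiently co-express mutant CFTR-F508del with the halide-sensitive YFP; corrector assay measuring rescue of mutant channel to the surface after 24 h compound exposure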
An asterisk follows results filed as active; . = no result shown; [ ] = remark or other dose.

SMILES | Cneo AK release | Env fusion inh | rRNA inh HTS | miR122 inh | GSIS activator | F508del corr
CC(C)C#Cc1ccc([C@H]2[C@@H](CO)N3C(=O)CN(C(=O)Cc4cccnc4)C[C@H]23)cc1 | . | . | 2 | . | -2 | .
CCCNC(=O)c1nnsc1S(=O)(=O)c1ccc(Cl)cc1 | . | -15 | -13 | . | 65* | -8
C[C@H](CO)N1C[C@H](C)[C@@H](CN(C)Cc2ccc3c(c2)OCO3)Oc2c(NC(=O)CCC(F)(F)F)cccc2C1=O | . | . | -13 | . | -11 | .
C/C=C/c1ccc([C@@H]2[C@H](C#N)N(c3nc(CC)cs3)[C@H]2CO)cc1 | 2 | . | -1 | . | -10 | -4
C[C@H](CO)N1C[C@H](C)[C@H](CN(C)Cc2ccc3c(c2)OCO3)OCCCC[C@H](C)Oc2ccc(NS(=O)(=O)c3ccc(F)cc3)cc2C1=O | 33 | -29[16.7 µM] | 6 | -7[16.7 µM] | -13 | 3
COC1=C(C)C(=O)C2=C(C1=O)C1C3CC4=C(C(=O)C(OC)=C(C)C4=O)C(CNC(=O)C(C)=O)N3C(C#N)C(C2)N1C (centres undefined) | . | 64* | . | -14 | . | 3
C[C@H](CO)N1C[C@H](C)[C@@H](CN(C)S(=O)(=O)c2cn(C)cn2)Oc2c(cccc2N(C)C)C1=O | 1 | -7[16.7 µM] | 5 | 9[16.7 µM] | 13 | 3
Cc1cccc(C)c1OCC(O)Cn1c2ccccc2c2ccccc21 (centres undefined) | -6 | 57* | . | 7 | . | .
O=C(OCc1cn([C@H]2C[C@H](c3ccc(Cl)cc3)N(Cc3cccs3)C[C@@H]2O)nn1)c1ccccc1 | -1 | -24 | -5.0* | 8 | -6 | -4
CN(C(=O)c1ccno1)c1nnc(-c2cnccn2)s1 | 1 | -76 | . | -6 | . | .
Cc1ccc(S(=O)(=O)Nc2ccc3c(c2)CC(=O)N([C@@H](C)CO)C[C@H](C)[C@H](CN(C)CC2CCCCC2)O3)cc1 | 11 | . | -11 | -11[16.7 µM] | -15 | 2
C[C@@H]1CN([C@H](C)CO)C(=O)c2cc(NC(=O)Nc3cccc4ccccc34)ccc2O[C@H]1CN(C)C(=O)Nc1ccc(C(F)(F)F)cc1 | 103* | . | -2 | 2[16.7 µM] | -21 | 0
O=C(C[C@H]1CC[C@@H]2[C@H](COC[C@@H](O)CN2C(=O)Nc2ccc(F)cc2)O1)NC1CCC1 | -2 | . | -6 | 1[16.7 µM] | -4 | 2
O=C(C[C@H]1CC[C@@H]2[C@H](COC[C@H](O)CN2C(=O)C2CCCC2)O1)NCc1ccncc1 | 67 | . | 0 | 122*[16.7 µM] | 4 | 2
O=C(COC(=O)CCSc1ccccc1)NCc1ccccc1 | 1 | 6 | 1 | 14 | -10 | -1
COc1ccc(OC)c(N(CC(=O)Nc2ccccc2)S(=O)(=O)c2ccccc2)c1 | 0 | 12 | -15 | 18 | -18 | 2
COc1ccc(Nc2nc(N)c([N+](=O)[O-])c(N3CCOCC3)n2)cc1 | 4 | -20 | -28* | 1 | 6 | -3
O=C(CSc1cccc[n+]1[O-])Nc1cccc(Oc2ccccc2)c1 | . | -4 | -36 | 0 | 9 | 3
CC(C)(C)N(Cc1ccccc1)C(=O)CN1C(=O)c2ccccc2S1(=O)=O | 0 | -3 | -24* | 9 | 3 | -1
COc1ccc(C)cc1NC(=O)C(OC(=O)c1cnccn1)c1ccccc1 (centres undefined) | 0 | -50 | -4 | . | 10 | 0
COC(=O)c1ccc(NS(=O)(=O)c2cc(C)ccc2OC)cc1 | -1 | . | . | 150* | . | .
CCCN(C#N)c1nc(NCC)nc(NC(C)C)n1 | 3 | . | . | -3 | . | .
COc1cccc(S(=O)(=O)Nc2ccc3c(c2)OC[C@H](C)NC[C@@H](C)[C@H](OC)CN(C)C3=O)c1 | 87* | -1[16.7 µM] | 1 | -14[16.7 µM] | -1 | 0
O=S1(=O)N[C@H](Cc2ccccc2)COc2cccc(F)c21 | . | 57* | -17 | . | 14 | 2
C[C@H](CO)N1C[C@H](C)[C@H](CN(C)Cc2ccc(C(=O)O)cc2)Oc2ccc(NC(=O)CCN3CCOCC3)cc2C1=O | 1 | . | 0 | 2[16.7 µM] | 15 | -1
SMILES | Cneo AK release | Env fusion inh | rRNA inh HTS | miR122 inh | GSIS activator | F508del corr
CCCCSc1nnc(CCCCCNC(=O)OC(C)(C)C)o1 | -1 | 55* | . | -2 | . | .
CCCN(Cc1ccccc1)C(=S)NC(=O)c1ccccc1[N+](=O)[O-] | . | 12 | -51* | . | -2 | 0
CCCCN(C)C1=CC2=CC(=C(C#N)C#N)CCC2CC1 (centres undefined) | . | 0 | 87 | . | 1 | 34*
Cc1ccccc1NC(=O)c1ccccc1NC(=O)Cc1cccc2ccccc12 | . | 26 | -8 | . | 11 | 0
COc1ccc(S(=O)(=O)N(C)C[C@@H]2Oc3ccc(NC(=O)Nc4ccc5c(c4)OCO5)cc3C(=O)N([C@@H](C)CO)C[C@@H]2C)cc1 | 4 | 32[16.7 µM] | 2 | -3[16.7 µM] | -9 | 0
COc1ccc(OCc2n[nH]c(=S)n2-c2ccc(C)cc2)cc1 | . | -21 | -3 | . | -6 | .
Clc1ccc(-c2nc3ccc(Cl)cn3c2Cc2cccc(Cl)c2)cc1 | -1 | -31 | -13 | 1 | -5 | 2
COc1ccc2c3c([nH]c2c1)[C@@H](CO)N(C(=O)C1CC1)CC31CCN(C)CC1 | . | 9[16.7 µM] | 2 | . | 6 | 0
CCCC#Cc1ccc2c(c1)O[C@H](CN(C)C(=O)c1cnccn1)[C@@H](C)CN([C@@H](C)CO)S2(=O)=O | 1 | -18[16.7 µM] | 1 | 32[16.7 µM] | -6 | 3
NC(=O)c1nnsc1Sc1c(C(N)=O)nnn1-c1cccc(N)c1 | . | 28 | -27* | -5 | -8 | -2
O=C1CC(c2ccccc2)CC2=C1C=Nc1ccccc1N2 (centres undefined) | . | 6 | 1 | . | 10 | 9.2*
C[C@H](CO)N1C[C@H](C)[C@H](CN(C)Cc2cccnc2)Oc2ncc(C#CC3(O)CCCC3)cc2C1=O | 98* | -14[16.7 µM] | 2 | 5[16.7 µM] | 10 | 6
CC(C)C#Cc1ccc([C@H]2[C@@H](CO)N3CCCCN(CC4CC4)C[C@@H]23)cc1 | 51 | . | 7 | -25[16.7 µM] | -22 | 0
Cc1ccccc1C(=O)Nc1cccc(-c2cn3ccccc3n2)c1 | . | -11 | -41 | 8 | 2 | 1
Cc1ccc(S(=O)(=O)N(C)C[C@@H]2Oc3ccc(NS(=O)(=O)c4ccc(Cl)cc4)cc3CC(=O)N([C@H](C)CO)C[C@@H]2C)cc1 | 1 | 56*[16.7 µM] | 3 | 0[16.7 µM] | -1 | 2
CCN(C(=O)CCS(=O)(=O)c1cc2c(cc1Cl)NC(=O)CO2)c1ccccc1 | -4 | 72* | -4 | -5 | -2 | 2
CC(C)Oc1ccc(S(=O)(=O)N2CCOCC2)cc1NC(=O)CCCSc1ccccc1 | 0 | 10 | -3 | 2 | -16 | 8.4*
C[C@@H]1CN([C@H](C)CO)C(=O)c2cc(Br)cnc2O[C@@H]1CN(C)CC1CCCC1 | -8 | -6[16.7 µM] | 6 | -4[16.7 µM] | 11 | -1
